Tests used:
[1] = Partition coefficient (logP); assay type: physicochemical; settings: octanol/water
In short: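 Compound dissolved in 1-octanol, shaken with an equal volume of water for 10 min and phases separated by centrifugation. Each phase analysed by RP-HPLC with UV detection at 260 nm. P calculated from the peak areas of the aqueous and organic phases.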

CCRF-CEM = assay: In vitro cytotoxic concentration in CEM cells.; assay type: functional, Homo sapiens
[2] = system: Human immunodeficiency virus 1; assay: In vitro inhibition of HIV-1 replication in human T-lymphocytic cells (CEM).; assay type: functional, organism-based
In short: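 CEM cells at 4×10^5 cells/mL infected with HIV-1 or HIV-2 (strain ROD, stocks grown in MT-4 cells) at ~100 CCID50 per mL. Infected cells mixed 1:1 with compound dilutions.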

[3] = Selectivity index by CC50 of CEM cells/EC50 of CEM cells against HIV-1; assay type: functional, CCRF-CEM
[4] = Hydrolysis half life in glycine/HCl buffer at the specified pH of 1.5; assay type: ADME; settings: pH 1.5
In short: (§1)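 Compound diluted from DMSO stock to 0.71 mM final in 24.8 mM buffer at 37 °C, with AZT as internal standard. Buffers: phosphate (Sörensen) pH 7.3; glycine/HCl pH 3.0 or 1.5. Aliquots stopped by freezing and analysed by RP-HPLC at 260 nm. Rate constant taken from the log degradation slope, half-life calculated from it; mean of duplicates.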

C3H/3T3 [5] = assay: (§2) Effect of compound against Moloney murine sarcoma virus (MSV)-induced transformation of C3H/3T3 embryo murine fibroblasts; assay type: functional, cell-based, Mus musculus
In short: (§3)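 C3H/3T3 mouse embryo fibroblasts seeded at 20 000 cells/mL, incubated 24 h, infected with 80 focus-forming units of MSV for 120 min, then given fresh medium with compound dilutions. Transformation scored microscopically after 6 days; EC50 is the concentration giving 50% inhibition of transformation. MCC is the lowest concentration causing microscopically visible morphological alteration of the fibroblast cultures.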

[6] = Hydrolysis half life in glycine/HCl buffer at the specified pH of 3.0; assay type: ADME; settings: pH 3; in short: as §1
[7] = system: Human immunodeficiency virus 2; assay: In vitro inhibition of HIV-2 replication in human T-lymphocytic cells (CEM).; assay type: functional, organism-based
In short: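 CEM cells at 4×10^5 cells/mL infected with HIV-1 or HIV-2 (strain ROD, stocks grown in MT-4 cells) at ~100 CCID50 per mL. Infected cells mixed 1:1 with compound dilutions. Giant cell formation recorded microscopically after 4-5 days; EC50 is the 50% effective concentration.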

C3H/3T3 [8] = assay: Minimal cytotoxic concentration required to cause morphological alteration of C3H/3T3 fibroblast culture cells; assay type: functional; settings: Mus musculus; in short: as §3
[9] = Hydrolysis half life in phosphate buffer at the specified pH of 7.3; assay type: ADME; settings: pH 7.3; in short: as §1
C3H/3T3 [10] = assay: as §2; assay type: functional, cell-based; settings: Mus musculus; in short: as §3
[11] = Selectivity by CC50 of CEM cells/EC50 of CEM cells against HIV-1; assay type: functional, CCRF-CEM
C3H/3T3 [12] = assay: Minimal cytotoxic concentration in C3H/3T3 cells.; assay type: functional; settings: Mus musculus; in short: as §3

Row | SMILES | logP ([1]; read-out: logP) | CC50 (CCRF-CEM; Homo sapiens, CCRF-CEM) | EC50 ([2]; Human immunodeficiency virus 1) | SI [3] | half-life [4] | EC50 (C3H/3T3 [5]; Mus musculus, C3H/3T3) | half-life [6] | EC50 ([7]; Human immunodeficiency virus 2) | MCC (C3H/3T3 [8]) | half-life [9] | EC50 (C3H/3T3 [10]) | logP [1] | CC50 (CCRF-CEM) | EC50 [2] | EC50 (C3H/3T3 [5]; c3h/3t3) | EC50 [7] | SI [11] | MCC (C3H/3T3 [12])
1 | Cc1cc(C)c2c(c1)COP(=O)(OC[C@@H]1C=C[C@H](n3cnc4c(N)ncnc43)O1)O2 (some centres undefined) | 0.95 | 25000 nM | 50 nM | 494 | 0.6 min | 1140 nM | 8.4 min | 55 nM | > 50 µM | 44.7 h | – | – | – | – | – | – | – | –
2 | COc1ccc2c(c1)COP(=O)(OCC1CCC(n3cnc4c(N)ncnc43)O1)O2 (centres undefined) | 0.64 | 87000 nM | 47 nM | 1851 | 48 min | – | 732 min | 160 nM | > 50 µM | 23.4 h | 3900 nM | – | – | – | – | – | – | –
3 | OCC1CCC(n2cnc3ncnc(O)c32)O1 (centres undefined) | -1.25 | 156000 nM | 3500 nM | 44 | 1.8 min | > 50000 nM | 12 min | 4000 nM | > 50 µM | – | – | – | – | – | – | – | – | –
4 | Cc1cccc2c1OP(=O)(OCC1CCC(n3cnc4c(N)ncnc43)O1)OC2 (centres undefined) | 0.88 | 28000 nM | 47 nM | 585 | 31.8 min | – | 834 min | 30 nM | > 50 µM | 44.3 h | 1180 nM | – | – | – | – | – | – | –
5 | Nc1ncnc2c1ncn2[C@H]1C=C[C@@H](CO)O1 | -0.49 | 96000 nM | 30000 nM | 3 | < 0.6 min | 35000 nM | 0.6 min | 50000 nM | > 50 µM | – | – | – | – | – | – | – | – | –
6 | COc1ccc2c(c1)COP(=O)(OC[C@@H]1C=C[C@H](n3cnc4c(N)ncnc43)O1)O2 (stereo in doubt; 10b (f)) | – | – | – | 932 | – | – | – | – | – | – | – | 0.48 | 40000 nM | 43 nM | 2830 nM | 50 nM | – | –
7 | Nc1ncnc2c1ncn2[C@H]1C=C[C@@H](COP2(=O)OCc3ccccc3O2)O1 (some centres undefined) | 0.36 | 86000 nM | 65 nM | 1329 | 0.6 min | 300 nM | 8.4 min | 350 nM | > 50 µM | 10.3 h | – | – | – | – | – | – | – | –
8 | COc1ccc2c(c1)COP(=O)(OC[C@@H]1C=C[C@H](n3cnc4c(N)ncnc43)O1)O2 (stereo in doubt; 10b (s)) | 0.41 | 62000 nM | – | 125 | – | – | – | – | > 50 µM | – | – | – | – | 500 nM | 12800 nM | 330 nM | – | –
9 | Nc1ncnc2c1ncn2C1CCC(COP2(=O)OCc3ccccc3O2)O1 (centres undefined) | – | 93000 nM | 30 nM | 3096 | 36 min | – | 774 min | 130 nM | > 50 µM | 17 h | 2860 nM | 0.59 | – | – | – | – | – | –
10 | OC[C@@H]1C=C[C@H](n2cnc3ncnc(O)c32)O1 | -0.89 | 87000 nM | 4300 nM | 20 | < 0.6 min | > 50000 nM | < 0.6 min | > 50000 nM | > 50 µM | – | – | – | – | – | – | – | – | –
11 | Cc1cn([C@H]2C=C[C@@H](CO)O2)c(=O)[nH]c1=O [STAVUDINE] | – | 56000 nM | 180 nM | – | – | 15000 nM | – | 260 nM | – | – | – | – | – | – | – | – | 311 | –
12 | COc1ccc2c(c1)COP(=O)(OC[C@@H]1C=C[C@H](n3cnc4c(N)ncnc43)O1)O2 (stereo in doubt; 10b) | – | – | – | 962 | 0.66 min | – | 8.4 min | – | – | 14.5 h | – | – | 77000 nM | 80 nM | 1210 nM | 65 nM | – | –
13 | Cc1cn([C@H]2C[C@H](N=[N+]=[N-])[C@@H](CO)O2)c(=O)[nH]c1=O [ZIDOVUDINE] | 0.025 | > 100000 nM | – | – | – | > 100000 nM | – | 6 nM | – | – | – | – | – | – | – | – | – | –
14 | Nc1ncnc2c1ncn2[C@H]1CC[C@@H](CO)O1 | -0.28 | > 250000 nM | 4300 nM | – | – | 40000 nM | – | 4500 nM | – | – | – | – | – | – | – | – | >57 | > 50 µM
15 | Cc1cc(C)c2c(c1)COP(=O)(OCC1CCC(n3cnc4c(N)ncnc43)O1)O2 (centres undefined) | 1.35 | 10000 nM | 25 nM | 383 | 43.8 min | 1140 nM | 618 min | 25 nM | > 50 µM | 58.2 h | – | – | – | – | – | – | – | –
16 | Cc1cccc2c1OP(=O)(OCC1CCC(n3cnc4c(O)ncnc43)O1)OC2 (centres undefined) | 0.14 | 58000 nM | 1100 nM | 53 | 12 min | > 50000 nM | 180 min | 700 nM | > 50 µM | 44.5 h | – | – | – | – | – | – | – | –
17 | Cc1cccc2c1OP(=O)(OC[C@@H]1C=C[C@H](n3cnc4c(N)ncnc43)O1)OC2 (some centres undefined) | 0.63 | 49000 nM | 65 nM | 746 | 0.588 min | 1240 nM | 9 min | 190 nM | > 50 µM | 32.3 h | – | – | – | – | – | – | – | –

Reference: ChEMBL document CHEMBL1132195, “cycloSal-Pronucleotides of 2',3'-dideoxyadenosine and 2', 3'-dideoxy-2',3'-didehydroadenosine: synthesis and antiviral evaluation of a highly efficient nucleotide delivery system” (J Med Chem, 1999)
